The values below come from ChEMBL document CHEMBL1135165, “Pyrrolidine-5,5-trans-lactams as novel mechanism-based inhibitors of human cytomegalovirus protease. Part 3: potency and plasma stability” (Bioorg Med Chem Lett, 2002).

A word on the IC50: it is the point on the concentration scale where inhibition reaches its midpoint. By half-life is commonly meant the time in which the quantity being followed falls by half. Read a low half-life as rapid decline.

Series [1] concerns the target T1, Capsid scaffolding protein (Human cytomegalovirus (strain AD169) (HHV-5) (Human herpesvirus 5), UniProt P16753).
T1 sequence (P16753 whole entry): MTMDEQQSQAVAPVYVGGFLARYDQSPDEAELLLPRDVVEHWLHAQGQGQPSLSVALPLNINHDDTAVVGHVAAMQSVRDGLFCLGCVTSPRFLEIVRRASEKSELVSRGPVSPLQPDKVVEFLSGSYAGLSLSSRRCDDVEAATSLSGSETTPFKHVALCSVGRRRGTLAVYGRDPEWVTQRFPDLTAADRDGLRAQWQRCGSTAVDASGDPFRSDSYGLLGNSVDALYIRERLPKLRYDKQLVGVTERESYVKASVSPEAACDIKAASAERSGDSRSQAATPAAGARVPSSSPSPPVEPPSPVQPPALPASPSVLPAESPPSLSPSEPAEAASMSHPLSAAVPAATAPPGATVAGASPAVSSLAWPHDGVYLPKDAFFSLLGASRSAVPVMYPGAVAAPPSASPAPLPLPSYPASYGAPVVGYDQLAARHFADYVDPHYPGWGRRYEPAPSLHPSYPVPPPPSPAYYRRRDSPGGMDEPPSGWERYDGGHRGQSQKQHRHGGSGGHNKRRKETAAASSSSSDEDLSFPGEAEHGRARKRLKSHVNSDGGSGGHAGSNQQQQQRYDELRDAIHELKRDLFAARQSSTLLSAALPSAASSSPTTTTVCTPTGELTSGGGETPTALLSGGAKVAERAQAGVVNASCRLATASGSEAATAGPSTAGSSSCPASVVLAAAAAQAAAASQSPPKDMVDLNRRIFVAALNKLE
In words: Tested in vitro for inhibitory activity against Protease. Details: species or system Human betaherpesvirus 5. In outline: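 Human cytomegalovirus protease inhibition was measured in a p-nitroanilide (pNA) chromogenic substrate assay. Values are reported as IC50 in μM, with Ki also given for some compounds.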

A short description of series [2]: Half life in human plasma was reported. The class given is ADME, cell-free.

Bounds are passed on as bounds.

In turn, `CC1CC1C(=O)N1C(=O)[C@@H](C)[C@@H]2[C@@H]1CCN2C(=O)OCc1ccccc1` (stereo partly drawn) had a 50% inhibitory concentration (IC50) in series [1] of 16 µM. For the same compound, the half-life in series [2] was 2.6 h.

As to `C[C@@H]1C(=O)N(C(=O)C2C(C)(C)C2(C)C)[C@H]2CCN(C(=O)OCc3ccccc3)[C@H]12`, in series [1], the concentration for half-maximal inhibition (IC50) is more than 500 µM. For the same compound, the half-life in series [2] was 33 h.

The compound `CC(=O)N1C(=O)[C@@H](C)[C@@H]2[C@@H]1CCN2C(=O)OCc1ccccc1` came in with a half-life in series [2] of 0.9 h.

Take `CNC(=O)N1C(=O)[C@@H](C)[C@@H]2[C@@H]1CCN2C(=O)[C@@H]1CCCN1S(=O)(=O)c1cccc2c(N(C)C)cccc12`: the concentration for half-maximal inhibition (IC50) in series [1] was found to be 22 µM. For the same compound, the half-life in series [2] was 12 h.

In the case of `C[C@@H]1C(=O)N(C(=O)C2CC2)[C@H]2CCN(C(=O)OCc3ccccc3)[C@H]12`, in series [1], the IC50 worked out at 9 µM. Besides, the half-life in series [2] was 1.4 h.

`CC(=O)N1C(=O)C(C)(C)[C@@H]2[C@@H]1CCN2C(=O)OCc1ccccc1`: in series [1], the IC50 was more than 500 µM. The compound further showed a half-life in series [2] of 6.5 h.

On to `COP(=O)(OC)N1C(=O)[C@@H](C)[C@@H]2[C@@H]1CCN2C(=O)OCc1ccccc1`, for which the half-maximal inhibitory concentration (IC50) in series [1] is more than 500 µM. This compound displayed a half-life in series [2] of more than 24 h.

The compound `CC1CC1C(=O)N1C(=O)[C@@H](C)[C@@H]2[C@@H]1CCN2C(=O)[C@@H]1CCCN1S(=O)(=O)c1cccc2c(N(C)C)cccc12` (stereo partly drawn) yielded an IC50 in series [1] of 1.4 µM. In series [2], this compound had a half-life of 2.5 h.

`CNC(=O)N1C(=O)[C@@H](C)[C@@H]2[C@@H]1CCN2C(=O)OCc1ccccc1`: the IC50 in series [1] was more than 500 µM. This compound also had a half-life in series [2] of more than 24 h.

For the compound `C[C@@H]1[C@H](C)[C@@H]1C(=O)N1C(=O)[C@@H](C)[C@@H]2[C@@H]1CCN2C(=O)[C@@H]1CCCN1S(=O)(=O)c1cccc2c(N(C)C)cccc12`, half-maximal inhibition in series [1] (IC50) was put at 5.1 µM. Besides, the half-life in series [2] is 20 h.

Compound `C[C@@H]1C(=O)N(c2ccc([N+](=O)[O-])cc2[N+](=O)[O-])[C@H]2CCN(C(=O)OCc3ccccc3)[C@H]12` yielded an IC50 in series [1] of approximately 500 µM. In series [2], this compound came in with a half-life of more than 24 h.

As for `C[C@@H]1C(=O)N(C(=O)C2CC2)[C@H]2CCN(C(=O)[C@@H]3CCCN3S(=O)(=O)c3cccc4c(N(C)C)cccc34)[C@H]12`, the half-life in series [2] was 5 h.

In series [1], `C[C@@H]1C(=O)N(C(=O)C(C)(C)C)[C@H]2CCN(C(=O)OCc3ccccc3)[C@H]12` gave an IC50 of more than 500 µM. This compound also had a half-life in series [2] of 3.7 h.

The compound `C[C@@H]1C(=O)N(S(C)(=O)=O)[C@H]2CCN(C(=O)OCc3ccccc3)[C@H]12` gave a half-inhibitory concentration (IC50) in series [1] of approximately 500 µM. The same compound displayed a half-life in series [2] of less than 0.0833 h.

For the compound `C[C@@H]1C(=O)N(C(=O)NCc2ccccc2)[C@H]2CCN(C(=O)[C@@H]3CCCN3S(=O)(=O)c3cccc4c(N(C)C)cccc34)[C@H]12`, the IC50 in series [1] came out at 6.6 µM. This compound showed a half-life in series [2] of more than 33 h.

Regarding `C[C@@H]1C(=O)N(C(=O)NCc2ccccc2)[C@H]2CCN(C(=O)OCc3ccccc3)[C@H]12`, the half-maximal inhibitory concentration (IC50) in series [1] worked out at 250 µM. The compound further gave a half-life in series [2] of 12 h.

For `C[C@@H]1C(=O)N(c2nccs2)[C@H]2CCN(C(=O)[C@@H]3CCCN3S(=O)(=O)c3cccc4c(N(C)C)cccc34)[C@H]12`, the 50% inhibitory concentration (IC50) in series [1] was determined as 2.1 µM. Also, the half-life in series [2] was more than 50 h.

Turning to `C[C@@H]1[C@H](C)[C@@H]1C(=O)N1C(=O)[C@@H](C)[C@@H]2[C@@H]1CCN2C(=O)OCc1ccccc1`, the IC50 in series [1] was determined as 72 µM. Also, in series [2], the half-life was 9.8 h.

Compound `C[C@@H]1C(=O)N(c2ccc([N+](=O)[O-])cc2)[C@H]2CCN(C(=O)OCc3ccccc3)[C@H]12` registered an IC50 in series [1] of approximately 500 µM. Moreover, the half-life in series [2] was 40 h.

`C[C@@H]1C(=O)N(C(=O)C2C(C)(C)C2(C)C)[C@H]2CCN(C(=O)[C@@H]3CCCN3S(=O)(=O)c3cccc4c(N(C)C)cccc34)[C@H]12`: the IC50 in series [1] is more than 100 µM. The compound also had a half-life in series [2] of more than 24 h.

As for `COC(=O)N1C(=O)[C@@H](C)[C@@H]2[C@@H]1CCN2C(=O)OCc1ccccc1`, the IC50 in series [1] worked out at 148 µM. This compound registered a half-life in series [2] of 0.833 h.

Compound `C[C@@H]1C(=O)N(c2nccs2)[C@H]2CCN(C(=O)OCc3ccccc3)[C@H]12` displayed a half-maximal inhibitory concentration (IC50) in series [1] of approximately 500 µM. The compound further gave a half-life in series [2] of 44 h.

In turn, `C[C@@H]1C(=O)N(c2ccc([N+](=O)[O-])cc2)[C@H]2CCN(C(=O)[C@@H]3CCCN3S(=O)(=O)c3cccc4c(N(C)C)cccc34)[C@H]12` had an IC50 in series [1] of 41 µM.
